According to ChEMBL document CHEMBL1142147, “Action of disinfectant quaternary ammonium compounds against Staphylococcus aureus” (2007):
Activity calls are given as the source filed them. The calls are words filed in the database; no cut-off is given here.

What was measured:
[1] = tested on: Staphylococcus aureus; experiment: Reduction of cell count in Staphylococcus aureus ATCC 6538 between 6 to 18 hrs exposure; type: functional; design: scale not given: the % may be the effect or the level left
In short: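 Cells pre-exposed 4 h at 35°C to 9 μg/ml biocide, neutralized, washed, and held in HEPES at 35°C. Samples taken at 0 to 48 h, serially diluted, plated on TSA, incubated 18 h at 37°C and counted as CFU/ml.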

[2] = tested on: Staphylococcus aureus; experiment: Antibacterial activity against 10^8 CFU/ml Staphylococcus aureus ATCC 6538 after 48 hrs; type: functional; details: ATCC 6538, 48 h
In short: (§1)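 Spots of 5 μl inoculum (10-fold dilutions, 1 × 10⁹ to 1 × 10⁵ CFU/ml in HEPES) applied in triplicate. Incubated at 35°C and read visually at 24 and 48 h. MIC taken as no growth or <10 colonies in every spot of the triplicate.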

[3] = tested on: Staphylococcus aureus; experiment: Antibacterial activity against 10^7 CFU/ml Staphylococcus aureus ATCC 6538 after 48 hrs; type: functional; details: ATCC 6538, 48 h; in short: as §1
[4] = tested on: Staphylococcus aureus; experiment: Antibacterial activity against 10^6 CFU/ml Staphylococcus aureus ATCC 6538 after 48 hrs; type: functional; details: ATCC 6538, 48 h; in short: as §1
[5] = tested on: Staphylococcus aureus; experiment: Induction of membrane collapse in Staphylococcus aureus ATCC 6538 at 12 ug/ml; type: functional, organism-based
In short: (§2)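 Cells (final 2 × 10⁹ CFU/ml) exposed to 4.5 to 18 μg/ml biocide or HEPES at 25°C, shaken. Samples filtered (0.45 μm) at timed points up to 240 min. K⁺ measured by flame emission at 766.5 nm and 260-nm material by A260. Each expressed as percent of the maximal pool (cetrimide 1 mM; TCA extraction). Mean % leakage at 30 min plotted against concentration.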

[6] = tested on: Staphylococcus aureus; experiment: Antibacterial activity against 10^5 CFU/ml Staphylococcus aureus ATCC 6538 after 48 hrs; type: functional; details: ATCC 6538, 48 h; in short: as §1
[7] = tested on: Staphylococcus aureus; experiment: Induction of autolysis in Staphylococcus aureus ATCC 6538 at 9 ug/ml; type: functional, organism-based
In short: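 Washed cells (final 2 × 10⁹ CFU/ml) held with biocide at 9 μg/ml in HEPES at 35°C for 4 h, shaken. Then neutralized with lecithin/Tween 80, washed, and resuspended in HEPES at 35°C. Filtrates (0.45 μm) taken at 0, 2, 4, 18, 22 and 24 h and read at A260. Autolysis taken as 260-nm leakage above the TCA-extractable pool.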

[8] = tested on: Staphylococcus aureus; experiment: Intracellular coagulation in Staphylococcus aureus ATCC 6538 at tested concentrations 4.5, 9, 12 and 15 ug/ml; type: functional, organism-based
[9] = tested on: Staphylococcus aureus; experiment: Loss of membrane integrity in Staphylococcus aureus ATCC 6538 at above 4.5 ug/ml; type: functional, organism-based; in short: as §2
[10] = tested on: Staphylococcus aureus; experiment: Antibacterial activity against 10^9 CFU/ml Staphylococcus aureus ATCC 6538 after 48 hrs; type: functional; details: ATCC 6538, 48 h; in short: as §1

Question: With `CCCCCCCCCC[N+](C)(C)CCCCCCCCCC.[Cl-]` [DIDECYLDIMETHYLAMMONIUM CHLORIDE] as the compound, how does the Activity [1] read?
Answer: 90%

Question: What about the MIC [2] of the same compound?
Answer: 0.6 µg/mL

Question: What about the MIC [3] of the same compound?
Answer: 0.4 µg/mL

Question: And the MIC [4]?
Answer: 0.4 µg/mL

Question: And the Activity [5]?
Answer: Active

Question: And the MIC [6]?
Answer: 0.4 µg/mL

Question: And the Activity [7]?
Answer: Active

Question: And the Activity [8]?
Answer: inactive

Question: And the Activity [9]?
Answer: Active

Question: What about the MIC [10] of the same compound?
Answer: 1.6 µg/mL
